Test results: ChEMBL document CHEMBL4393666, “Synthesis and Anti-HCV Activities of 4'-Fluoro-2'-Substituted Uridine Triphosphates and Nucleotide Prodrugs: Discovery of 4'-Fluoro-2'- C-methyluridine 5'-Phosphoramidate Prodrug (AL-335) for the Treatment of Hepatitis C Infection” (J Med Chem, 2019)
Calls of active or inactive are those of the source. No cut-off for these calls is given here.

What was measured:
DNA polymerase alpha = molecular target: T1, DNA polymerase alpha (Homo sapiens, UniProt P09884); test: Inhibition of human DNA polymerase-alpha assessed as reduction in [3H]dTTP incorporation in to activated calf thymus DNA substrate at 100 uM by scintillation counting method relative to control; conditions: human DNA polymerase-alpha enzyme, probe [3H]dTTP
T1 sequence (P09884 whole entry): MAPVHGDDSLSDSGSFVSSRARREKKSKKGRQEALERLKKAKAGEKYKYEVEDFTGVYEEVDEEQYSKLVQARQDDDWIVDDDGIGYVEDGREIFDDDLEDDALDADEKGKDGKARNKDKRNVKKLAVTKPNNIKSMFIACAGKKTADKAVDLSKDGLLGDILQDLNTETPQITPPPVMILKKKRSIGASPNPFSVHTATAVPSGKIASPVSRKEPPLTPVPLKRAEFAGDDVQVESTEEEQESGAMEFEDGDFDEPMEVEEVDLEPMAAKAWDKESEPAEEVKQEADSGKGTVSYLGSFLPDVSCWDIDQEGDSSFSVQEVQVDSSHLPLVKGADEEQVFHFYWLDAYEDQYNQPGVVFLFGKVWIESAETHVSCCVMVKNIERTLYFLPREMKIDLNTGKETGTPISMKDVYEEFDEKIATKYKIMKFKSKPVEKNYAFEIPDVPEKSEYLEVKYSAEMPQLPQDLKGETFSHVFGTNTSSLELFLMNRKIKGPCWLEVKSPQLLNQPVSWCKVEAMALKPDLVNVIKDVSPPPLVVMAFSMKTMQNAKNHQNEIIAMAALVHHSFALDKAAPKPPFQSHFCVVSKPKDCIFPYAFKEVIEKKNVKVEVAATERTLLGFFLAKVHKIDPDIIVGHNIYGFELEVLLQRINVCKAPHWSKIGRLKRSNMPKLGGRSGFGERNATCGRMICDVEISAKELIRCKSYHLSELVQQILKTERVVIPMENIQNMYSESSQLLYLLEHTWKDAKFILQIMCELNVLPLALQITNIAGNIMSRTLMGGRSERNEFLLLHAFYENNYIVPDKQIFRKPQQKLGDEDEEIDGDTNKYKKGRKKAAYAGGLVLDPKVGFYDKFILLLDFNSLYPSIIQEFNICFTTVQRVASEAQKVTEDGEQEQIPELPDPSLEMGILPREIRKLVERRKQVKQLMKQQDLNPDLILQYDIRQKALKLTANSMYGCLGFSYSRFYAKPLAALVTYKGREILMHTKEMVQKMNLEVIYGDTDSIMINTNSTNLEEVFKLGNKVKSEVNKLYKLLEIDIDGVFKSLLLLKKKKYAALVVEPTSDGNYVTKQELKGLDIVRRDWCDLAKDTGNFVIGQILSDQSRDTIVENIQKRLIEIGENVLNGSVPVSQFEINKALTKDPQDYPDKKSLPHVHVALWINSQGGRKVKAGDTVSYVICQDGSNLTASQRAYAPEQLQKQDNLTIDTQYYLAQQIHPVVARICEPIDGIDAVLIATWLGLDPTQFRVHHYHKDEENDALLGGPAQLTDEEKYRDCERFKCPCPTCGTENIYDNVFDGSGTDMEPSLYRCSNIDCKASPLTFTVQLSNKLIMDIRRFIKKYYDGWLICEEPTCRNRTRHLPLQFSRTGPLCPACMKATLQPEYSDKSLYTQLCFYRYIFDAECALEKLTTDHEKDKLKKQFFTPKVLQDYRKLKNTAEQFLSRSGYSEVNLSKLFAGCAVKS

DNA polymerase beta = DNA polymerase beta (Homo sapiens, UniProt P06746); test: Inhibition of human DNA polymerase-beta assessed as reduction in [3H]dTTP incorporation in to activated calf thymus DNA substrate at 100 uM by scintillation counting method relative to control; conditions: human DNA polymerase-beta enzyme, probe [3H]dTTP
DNA polymerase gamma = molecular target: T2, DNA polymerase gamma (Homo sapiens, UniProt P54098); test: Inhibition of human DNA polymerase-gamma assessed as reduction in [3H]dTTP incorporation in to activated calf thymus DNA substrate at 100 uM by scintillation counting method relative to control; conditions: human DNA polymerase-gamma enzyme, probe [3H]dTTP
T2 sequence (P54098 whole entry): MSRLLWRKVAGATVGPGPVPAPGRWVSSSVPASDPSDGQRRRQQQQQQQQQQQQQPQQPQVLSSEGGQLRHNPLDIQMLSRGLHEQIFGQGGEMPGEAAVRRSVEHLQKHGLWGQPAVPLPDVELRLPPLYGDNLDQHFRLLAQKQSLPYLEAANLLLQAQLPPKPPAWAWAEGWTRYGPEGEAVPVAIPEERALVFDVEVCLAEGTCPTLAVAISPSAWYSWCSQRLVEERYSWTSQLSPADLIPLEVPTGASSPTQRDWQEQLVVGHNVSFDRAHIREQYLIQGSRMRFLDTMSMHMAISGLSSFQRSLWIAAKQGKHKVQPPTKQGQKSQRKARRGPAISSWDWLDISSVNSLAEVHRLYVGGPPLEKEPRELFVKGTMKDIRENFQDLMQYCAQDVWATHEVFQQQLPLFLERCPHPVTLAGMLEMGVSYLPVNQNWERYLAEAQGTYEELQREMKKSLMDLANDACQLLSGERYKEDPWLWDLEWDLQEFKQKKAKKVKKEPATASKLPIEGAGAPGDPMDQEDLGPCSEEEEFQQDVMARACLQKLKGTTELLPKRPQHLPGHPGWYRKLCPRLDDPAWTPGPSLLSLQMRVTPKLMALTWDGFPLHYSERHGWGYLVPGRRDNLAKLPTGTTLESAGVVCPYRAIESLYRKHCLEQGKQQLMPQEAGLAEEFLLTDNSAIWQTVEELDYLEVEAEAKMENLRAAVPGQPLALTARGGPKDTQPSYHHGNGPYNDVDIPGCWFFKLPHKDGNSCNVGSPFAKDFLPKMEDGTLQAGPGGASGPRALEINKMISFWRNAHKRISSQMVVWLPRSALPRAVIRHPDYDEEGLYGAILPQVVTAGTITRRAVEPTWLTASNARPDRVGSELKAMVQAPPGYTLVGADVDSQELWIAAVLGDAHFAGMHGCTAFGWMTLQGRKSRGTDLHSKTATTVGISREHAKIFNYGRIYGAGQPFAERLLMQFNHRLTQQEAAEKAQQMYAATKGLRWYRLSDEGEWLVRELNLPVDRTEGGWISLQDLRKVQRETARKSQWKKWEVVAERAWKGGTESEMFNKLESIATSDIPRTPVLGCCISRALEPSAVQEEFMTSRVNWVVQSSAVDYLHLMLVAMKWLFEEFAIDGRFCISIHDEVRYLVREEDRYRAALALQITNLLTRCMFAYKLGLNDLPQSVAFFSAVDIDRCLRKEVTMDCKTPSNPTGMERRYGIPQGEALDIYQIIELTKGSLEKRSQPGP

[1] = Inhibition of RNA polymerase 2 in human HeLa cell nuclear extract assessed as reduction in RNA transcription by PAGE analysis; type: cell-based
How it was run: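 In vitro transcription by RNA polymerase II in HeLa cell nuclear extract; RNA products resolved on 6% TBE-urea polyacrylamide gels.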

[2] = molecular target: RNA-directed RNA polymerase (Hepacivirus hominis, UniProt O39930); test: Inhibition of HCV NS5B RNA-dependent RNA polymerase activity assessed as reduction in radiolabeled-CTP incorporation into RNA using cIRES template measured after 2 hrs by microscintillation counting method
Sequence of RNA-directed RNA polymerase (O39930 whole entry): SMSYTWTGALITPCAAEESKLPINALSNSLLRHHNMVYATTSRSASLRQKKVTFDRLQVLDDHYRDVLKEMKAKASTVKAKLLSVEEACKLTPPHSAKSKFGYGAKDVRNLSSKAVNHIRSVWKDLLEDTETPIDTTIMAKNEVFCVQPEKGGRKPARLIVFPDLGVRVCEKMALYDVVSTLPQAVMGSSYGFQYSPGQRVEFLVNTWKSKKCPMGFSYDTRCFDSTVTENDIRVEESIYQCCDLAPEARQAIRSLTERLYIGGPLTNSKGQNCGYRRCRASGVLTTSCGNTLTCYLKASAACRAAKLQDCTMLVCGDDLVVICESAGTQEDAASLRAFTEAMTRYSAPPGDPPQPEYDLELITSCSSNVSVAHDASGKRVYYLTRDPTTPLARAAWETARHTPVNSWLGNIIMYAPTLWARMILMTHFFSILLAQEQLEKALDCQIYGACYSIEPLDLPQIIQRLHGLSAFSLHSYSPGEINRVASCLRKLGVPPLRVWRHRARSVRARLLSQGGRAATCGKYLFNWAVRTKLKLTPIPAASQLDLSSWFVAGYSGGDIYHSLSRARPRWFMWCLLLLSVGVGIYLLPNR

[3] = molecular target: RNA-directed RNA polymerase (Hepacivirus hominis) (UniProt O39930); test: Inhibition of HCV NS5B RNA-dependent RNA polymerase assessed as chain termination of RNA synthesis by measuring reduction in UTP incorporation at 100 uM using 33P-labeled 5'-GG-3'/5'-AUGUAUAAUUAUUGUAGCC-3' as primer/template measured after 2 hrs by phosphor-screening analysis
Sequence of RNA-directed RNA polymerase (Hepacivirus hominis) (O39930 1-591): as the sequence (O39930 whole entry) above
How it was run: (§1)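 Recombinant NS5B (2 μM) with 1 μM template and 0.5 μM 33P-labeled GG primer in 40 mM Tris-HCl pH 8, 3 mM DTT, 20 mM NaCl, 6 mM MgCl2. Started with combinations of CTP, ATP, UTP, test NTP and 3'-dUTP, each 100 μM; 2 h at 30°C. Samples denatured 95°C 5 min, resolved on 22.5% polyacrylamide urea sequencing gel, phosphor-screen imaged.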

[4] = molecular target: RNA-directed RNA polymerase (Hepacivirus hominis) (UniProt O39930); test: Inhibition of HCV NS5B RNA-dependent RNA polymerase assessed as chain termination of RNA synthesis by measuring reduction in dUTP incorporation at 100 uM using 33P-labeled 5'-GG-3'/5'-AUGUAUAAUUAUUGUAGCC-3' as primer/template measured after 2 hrs by phosphor-screening analysis; how it was run: as §1
[5] = molecular target: DNA-directed RNA polymerase, mitochondrial (Homo sapiens, UniProt O00411); test: Inhibition of human mitochondrial DNA-dependent RNA polymerase activity at 100 uM using 33P-RNA/DNA primer/template by phosphor-imaging analysis
Sequence of DNA-directed RNA polymerase, mitochondrial (O00411 whole entry): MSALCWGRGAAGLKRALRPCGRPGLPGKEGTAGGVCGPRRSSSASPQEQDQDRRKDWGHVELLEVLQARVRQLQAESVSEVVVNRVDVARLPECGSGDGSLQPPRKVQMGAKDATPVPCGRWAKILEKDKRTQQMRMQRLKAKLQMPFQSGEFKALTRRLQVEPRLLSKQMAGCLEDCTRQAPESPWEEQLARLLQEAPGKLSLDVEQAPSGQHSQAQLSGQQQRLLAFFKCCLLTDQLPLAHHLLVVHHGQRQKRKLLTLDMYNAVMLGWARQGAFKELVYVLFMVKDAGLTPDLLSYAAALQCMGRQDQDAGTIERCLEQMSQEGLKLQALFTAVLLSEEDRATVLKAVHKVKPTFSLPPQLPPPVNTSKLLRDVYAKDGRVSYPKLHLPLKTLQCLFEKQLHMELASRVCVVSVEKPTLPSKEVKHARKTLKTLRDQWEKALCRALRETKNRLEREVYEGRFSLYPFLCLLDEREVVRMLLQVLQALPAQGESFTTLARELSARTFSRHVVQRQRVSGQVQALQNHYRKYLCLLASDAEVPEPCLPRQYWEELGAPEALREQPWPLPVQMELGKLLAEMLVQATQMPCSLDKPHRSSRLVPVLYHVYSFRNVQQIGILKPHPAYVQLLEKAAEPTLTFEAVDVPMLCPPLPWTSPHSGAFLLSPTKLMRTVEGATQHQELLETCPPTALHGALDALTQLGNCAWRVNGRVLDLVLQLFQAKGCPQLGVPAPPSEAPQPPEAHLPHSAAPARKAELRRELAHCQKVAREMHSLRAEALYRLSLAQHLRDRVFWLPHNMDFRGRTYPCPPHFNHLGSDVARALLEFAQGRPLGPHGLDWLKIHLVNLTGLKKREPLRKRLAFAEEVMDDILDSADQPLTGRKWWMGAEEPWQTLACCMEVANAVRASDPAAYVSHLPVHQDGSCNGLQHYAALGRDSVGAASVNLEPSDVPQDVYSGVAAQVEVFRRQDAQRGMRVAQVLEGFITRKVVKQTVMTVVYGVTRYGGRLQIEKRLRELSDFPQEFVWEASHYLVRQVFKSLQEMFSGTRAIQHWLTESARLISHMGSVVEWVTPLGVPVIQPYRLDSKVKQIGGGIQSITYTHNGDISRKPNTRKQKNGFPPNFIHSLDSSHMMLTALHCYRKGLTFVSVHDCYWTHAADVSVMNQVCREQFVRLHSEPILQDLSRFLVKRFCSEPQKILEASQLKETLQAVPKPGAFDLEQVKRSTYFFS

[6] = Cytotoxicity against human HuH7 cells treated for 8 days measured post-last dose by Celltiter-glo luminescent assay; type: cell-based, Huh-7
How it was run: (§2)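 Cells at 1×10^5/well on collagen I, first kept 8 days in recommended medium without drug. Then compound exposure for 8 days, refed every other day. Viability by CellTiter-Glo luminescence; CC50 by curve fitting.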

[7] = Cytotoxicity against human HepG2 cells treated for 8 days measured post-last dose by Celltiter-glo luminescent assay; type: cell-based; how it was run: as §2
[8] = Cytotoxicity against human A549 cells treated for 8 days measured post-last dose by Celltiter-glo luminescent assay; type: cell-based; how it was run: as §2
[9] = Cytotoxicity against human HeLa cells treated for 8 days measured post-last dose by Celltiter-glo luminescent assay; type: cell-based; how it was run: as §2
[10] = Cytotoxicity against human U937 cells treated for 8 days measured post-last dose by Celltiter-glo luminescent assay; type: cell-based, U-937; how it was run: as §2
[11] = Cytotoxicity against human MT4 cells treated for 8 days measured post-last dose by Celltiter-glo luminescent assay; type: cell-based; how it was run: as §2
Hepatitis C virus = test: Antiviral activity against HCV con1 subgenomic replicon infected in human HuH7 cells assessed as reduction in viral RNA replication by qRT-PCR analysis; type: functional, organism-based, Hepacivirus hominis; conditions: isolate Con1, Huh-7
How it was run: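 Con1 subgenomic replicon Huh-7 cells (neomycin selection, kept in DMEM/10% FBS with 0.25 mg/ml G418) treated with compounds in DMEM, 2% FBS, 0.5% DMSO, no G418, at 37°C. Total RNA extracted; HCV RNA copy number by multiplex Taqman QRT-PCR. EC50/EC90 by 4-parameter curve fit; EC50 is the mean of ≥2 independent runs.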

[12] = Cytotoxicity against human HuH7 cells infected with HCV con1 subgenomic replicon assessed as reduction in cell viability measured after 3 days by CellTiter-blue cell viability assay; type: cell-based, Huh-7
How it was run: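 Con1 replicon Huh-7 cells treated as for the replicon assay (DMEM, 2% FBS, 0.5% DMSO, no G418, 37°C) for 3 days. Viability by CellTiter-Blue; CC50 by curve fitting.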

[13] = Half life in human hepatocytes assessed as 2a-TP level at 50 uM treated for 24 hrs followed by compound washout by LC-MS/MS analysis; type: ADME, cell-based, Hepatocyte
How it was run: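 Primary human hepatocytes loaded with prodrug at 50 μM for 24 h at 37°C. Medium then replaced with blank medium; samples at 0, 3, 6, 10, 24 and 48 h. NTP by LC-MS/MS; half-life from first-order decay; n=3.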

Compound | inhibition at 100 µM (DNA polymerase alpha) | inhibition at 100 µM (DNA polymerase beta) | inhibition at 100 µM (DNA polymerase gamma) | IC50 [1] | IC50 [2] | inhibition (INH) [5] | other results
C[C@]1(F)[C@H](n2ccc(=O)[nH]c2=O)O[C@](F)(COP(=O)(O)OP(=O)(O)OP(=O)(O)O)[C@H]1O | 40.9% | 15.2% | -10% | > 100000 nM | 860 nM | – | –
C[C@]1(O)[C@H](n2ccc(=O)[nH]c2=O)O[C@](F)(COP(=O)(O)OP(=O)(O)OP(=O)(O)O)[C@H]1O [ADAFOSBUVIR 5'-TRIPHOSPHATE] | 16.1% | 12.6% | 9.6% | > 100000 nM | 140 nM | Not Active | inhibition [3]: Active; inhibition [4]: Active
COc1nc(N)nc2c1ncn2[C@@H]1O[C@H](COP(=O)(N[C@@H](C)C(=O)OCC(C)(C)C)Oc2cccc3ccccc23)[C@@H](O)[C@@]1(C)O (stereo partly drawn) [BMS-986094] | – | – | – | – | – | – | CC50 at 192 h [6]: 350 nM; CC50 at 192 h [7]: 1500 nM; CC50 at 192 h [8]: 7800 nM; CC50 at 192 h [9]: 13400 nM; CC50 at 192 h [10]: 170 nM; CC50 at 192 h [11]: 960 nM
C[C@]1(Cl)[C@H](n2ccc(=O)[nH]c2=O)O[C@](F)(COP(=O)(O)OP(=O)(O)OP(=O)(O)O)[C@H]1O | 19.7% | 24.3% | 18.4% | > 100000 nM | 110 nM | Not Active | –
C[C@@]1(O)[C@H](O)[C@@H](COP(=O)(O)OP(=O)(O)OP(=O)(O)O)O[C@H]1n1ccc(=O)[nH]c1=O | 22.4% | -0.008% | 14.6% | > 100000 nM | – | Active | –
CC(C)OC(=O)[C@H](C)NP(=O)(OC[C@@]1(F)O[C@@H](n2ccc(=O)[nH]c2=O)[C@](C)(O)[C@@H]1O)Oc1ccccc1 (stereo partly drawn) | – | – | – | – | – | – | EC50 (Hepatitis C virus): 110 nM; CC50 at 72 h [12]: > 100000 nM; t1/2 [13]: 30.1 h
O=c1ccn([C@@H]2O[C@H](COP(=O)(O)OP(=O)(O)OP(=O)(O)O)[C@@H](O)[C@]2(F)Cl)c(=O)[nH]1 | 70.8% | 24.7% | 15.7% | > 100000 nM | 300 nM | – | –
C[C@@]1(Cl)[C@H](O)[C@@H](COP(=O)(O)OP(=O)(O)OP(=O)(O)O)O[C@H]1n1ccc(=O)[nH]c1=O [4A-TP] | 34.5% | 22.6% | 9.5% | > 100000 nM | – | Active | –
